# Legend:
# [1] = Cytotoxicity against human MT4 cells after 96 hrs by MTT assay; assay type: cell-based
# Outline: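 Exponentially growing MT-4 cells seeded at 1×10^5 cells/mL in RPMI-1640 with 10% FBS, penicillin and streptomycin. Incubated with serial compound dilutions at 37 °C, 5% CO2 for 96 h; viability by MTT. CC50 by linear regression relative to untreated controls; mean of three independent determinations.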
# [2] = tested on: Human immunodeficiency virus 1; assay: Antiviral activity against HIV1 3B infected in human MT4 cells assessed as inhibition of virus-induced cytopathogenicity after 4 days by MTT assay; assay type: functional, organism-based; settings: Human immunodeficiency virus 1, 3B, MT4, 96 h
# Outline: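 MT-4 cells (1×10^4 per well) were infected with HIV-1 IIIB at 100 CCID50, m.o.i. 0.01, together with serial compound dilutions. Viability was read by MTT after 4 days at 37 °C. EC50 was taken by linear regression versus untreated controls. Mean of three determinations.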
# [3] = Cytotoxicity against MDBK cells after 48 to 96 hrs by MTT assay; assay type: cell-based, Bos taurus; settings: cattle
# Outline: (§1)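 MDBK seeded at 6×10^5 and BHK at 1×10^6 cells/mL in MEM-Earle's with L-glutamine, 1 mM pyruvate, kanamycin, plus 10% horse serum (MDBK) or 10% FBS (BHK). Cells were grown at 37 °C, 5% CO2 with serial compound dilutions (DMSO stocks diluted in medium). Viability by MTT after 48–96 h. CC50 was taken by linear regression versus untreated controls; three independent determinations.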
# [4] = Antiviral activity against Bovine viral diarrhea virus 1-NADL infected in MDBK cells assessed as inhibition of virus-induced cytopathogenicity after 3 to 4 days by MTT assay; assay type: functional, cell-based; settings: Bovine viral diarrhea virus isolates and strains
# Outline: (§2)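 Host cells were seeded in 96-well plates at 3×10^4 cells/well (MDBK) or 5×10^4 cells/well (BHK-21) and grown to confluent monolayers overnight. They were infected at m.o.i. 0.01 in maintenance MEM with 0.5% inactivated FBS. Serial compound dilutions were added after 1 h. Viability was read by MTT after 3–4 days at 37 °C. EC50 was taken by linear regression against untreated controls. Mean of three determinations.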
# [5] = Cytotoxicity against BHK21 cells after 48 to 96 hrs by MTT assay; assay type: cell-based, Mesocricetus auratus, BHK-21; settings: hamster; outline: as §1
# Yellow fever virus = assay: Antiviral activity against Yellow fever virus 17D Stamaril Pasteur J07B01 infected in hamster BHK21 cells assessed as inhibition of virus-induced cytopathogenicity after 3 to 4 days by MTT assay; assay type: functional, cell-based; settings: Stamaril Pasteur J07B01, BHK-21; outline: as §2
# Reovirus sp. = assay: Antiviral activity against Reovirus type-1 3651 infected in hamster BHK21 cells assessed as inhibition of virus-induced cytopathogenicity after 3 to 4 days by MTT assay; assay type: functional, organism-based; settings: Reovirus sp., 3651, BHK-21; outline: as §2
# [6] = Cytotoxicity against african green monkey Vero 76 cells after 48 to 96 hrs by crystal violet staining; assay type: cell-based; settings: chlorocebus sabaeus
# Outline: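 Vero-76 cells were seeded at 4×10^5 cells/mL in D-MEM with L-glutamine, kanamycin and 10% FBS, then exposed to serial compound dilutions at 37 °C, 5% CO2 for 48–96 h. Viability was read by crystal violet staining. 50% cytotoxic concentration by linear regression relative to untreated controls; mean of three independent determinations.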
# Coxsackievirus B5 = assay: Antiviral activity against Human coxsackievirus B5 Ohio-1 infected in african green monkey Vero 76 cells assessed as reduction of virus-induced plaque formation after 3 days using crystal violet staining; assay type: functional, organism-based; settings: Enterovirus B, Ohio-1, Vero, 72 h
# Poliovirus 1 = assay: Antiviral activity against Human poliovirus 1 strain Sabin Chat infected in african green monkey Vero 76 cells assessed as virus-induced reduction of plaque formation after 2 days using crystal violet staining; assay type: functional, cell-based; settings: Enterovirus C, 48 h
# Human orthopneumovirus = assay: Antiviral activity against Human respiratory syncytial virus A2 infected in african green monkey Vero 76 cells assessed as reduction of virus-induced plaque formation after 5 days using crystal violet staining; assay type: functional, organism-based; settings: 120 h
# [7] = tested on: Vesicular stomatitis Indiana virus; assay: Antiviral activity against clinical isolate Vesicular stomatitis Indiana virus infected in african green monkey Vero 76 cells assessed as reduction of virus-induced plaque formation after 2 days using crystal violet staining; assay type: functional, organism-based; settings: 48 h
# [8] = Antiviral activity against Vaccinia virus Lister Elstree infected in african green monkey Vero 76 cells assessed as reduction of virus-induced plaque formation after 3 days using crystal violet staining; assay type: functional, cell-based; settings: 72 h
# Human alphaherpesvirus 1 = assay: Antiviral activity against Human herpesvirus 1 strain KOS infected in african green monkey Vero 76 cells assessed as reduction of virus-induced plaque formation after 3 days using crystal violet staining; assay type: functional, organism-based; settings: Human alphaherpesvirus 1, KOS, 72 h
SMILES,CC50 at 96 h [1] [µM],EC50 [2] [µM],CC50 [3] [µM],EC50 [4] [µM],CC50 [5] [µM],EC50 (Yellow fever virus) [µM],EC50 (Reovirus sp.) [µM],CC50 [6] [µM],EC50 (Coxsackievirus B5) [µM],EC50 (Poliovirus 1) [µM],EC50 (Human orthopneumovirus) [µM],EC50 [7] [µM],EC50 [8] [µM],EC50 (Human alphaherpesvirus 1) [µM]
O=C(CCl)Cn1nnc2cc3cccnc3c(Cl)c21,23,> 23,21,> 21,65,> 65,> 65,> 100,> 100,> 100,> 100,> 100,> 100,> 100
Oc1ccnc2c(Cl)c3[nH]nnc3cc12,> 100,> 100,> 100,> 100,> 100,> 100,≥ 100,> 100,> 100,> 100,> 100,> 100,> 100,> 100
O=[N+]([O-])c1c2cccnc2c(Cl)c2[nH]nnc12,> 100,> 100,> 100,23,> 100,> 100,> 100,> 100,> 100,> 100,> 100,> 100,> 100,> 100
N#CCn1nnc2c(Cl)c3ncccc3cc21,62,> 62,> 100,23,> 100,> 100,> 100,> 100,> 100,> 100,> 100,> 100,> 100,51
N#CCn1nnc2cc3cccnc3c(Cl)c21,100,> 100,> 100,100,> 100,> 100,> 100,> 100,> 100,> 100,> 100,> 100,> 100,> 100
O=C(CCl)Cn1nnc2c(Cl)c3ncccc3cc21,21,> 21,53,> 53,85,> 85,> 85,> 100,> 100,> 100,> 100,> 100,> 100,> 100
c1ccc(-c2nc3cc4cccnc4cc3[nH]2)cc1,28,> 28,80,10,40,> 40,13,> 100,19,37,> 100,> 100,> 100,> 100
Clc1c2ncccc2cc2nc(-c3ccccc3)[nH]c12,29,> 29,65,4,35,> 35,10,> 100,36,53,> 100,> 100,> 100,> 100
Clc1ccc(-c2nc3cc4cccnc4cc3[nH]2)cc1,100,> 100,> 100,18,> 100,> 100,> 100,> 100,43,> 100,> 100,> 100,> 100,> 100
Nc1ccc(-c2nc3cc4cccnc4c(Cl)c3[nH]2)cc1,15,> 15,45,10,42,> 42,> 42,> 100,78,> 100,> 100,> 100,> 100,> 100
CC(=O)Nc1ccc(-c2nc3cc4cccnc4c(Cl)c3[nH]2)cc1,> 100,> 100,> 100,11,> 100,> 100,51,> 100,> 100,> 100,> 100,> 100,> 100,> 100
COc1ccccc1-c1nc2cc3cccnc3cc2[nH]1,14,> 14,11,≥ 11,32,> 32,> 32,75,47,> 75,> 75,> 75,> 75,> 75
Clc1ccc(-c2nc3cc4cccnc4cc3[nH]2)cc1Cl,> 100,> 100,> 100,> 100,> 100,> 100,> 100,> 100,> 100,> 100,> 100,> 100,> 100,> 100
